Consider eight compounds from ChEMBL document CHEMBL1944586, “Malaria-infected mice are completely cured by one 6 mg/kg oral dose of a new monomeric trioxane sulfide combined with mefloquine” (J Med Chem, 2012).

Some results are limits rather than exact numbers.

Data set [1] relates to Plasmodium berghei. Briefly: Antimalarial activity against Plasmodium berghei ANKA infected in C57BL/6 mouse assessed as host survival at 100 mg/kg, po administered 24 hrs post-infection (reference value: 6.8 days). Type of data set: functional.
A further data set deals with Plasmodium falciparum. Briefly: Antimalarial activity against Plasmodium falciparum NF54. The class given is functional, organism-based.
For the next data set, the system named is Mus musculus. Briefly: Toxicity in Plasmodium berghei ANKA infected C57BL/6 mouse assessed as effect on longevity at 100 mg/kg, po administered 24 hrs post-infection measured after 3 days. The conditions noted are these: in vivo, 72 h. The class given is organism-based. Details: dose 100 mg/kg, route oral.
Data set [2] relates to Plasmodium berghei. Briefly: Antimalarial activity against Plasmodium berghei ANKA infected in C57BL/6 mouse assessed as host survival at 15 mg/kg, po administered 24 hrs post-infection (reference value: 6.8 days). Type of data set: functional.
The test system of data set [3] is Plasmodium berghei. Briefly: Antimalarial activity against Plasmodium berghei ANKA infected in C57BL/6 mouse assessed as host survival at 18 mg/kg, po administered 24 hrs post-infection (reference value: 6.8 days). The class given is functional.
Data set [4] deals with Plasmodium berghei. Briefly: Antimalarial activity against Plasmodium berghei ANKA infected in C57BL/6 mouse assessed as decrease in parasitemia at 15 mg/kg, po administered 24 hrs post-infection measured after 3 days by Giemsa microscopy relative to vehicle treated control. The class given is functional. More on the design: scale not given: the % may be the effect or the level left. An outline of the steps:
(§1)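 Male C57BL/6J mice, 5 weeks old, about 20 g, infected i.p. on day 0 with 5 × 10⁷ P. berghei ANKA-parasitized erythrocytes. At 24 h post-infection, four mice per group received one oral dose in 7:3 Tween 80:ethanol diluted in water: trioxane 6 mg/kg plus mefloquine HCl 18 mg/kg, or trioxane 7.5 mg/kg plus mefloquine HCl 15 mg/kg. Untreated infected controls were included. Blood parasitemia was read by Giemsa microscopy.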

The test system of data set [5] is Plasmodium berghei. Briefly: Antimalarial activity against Plasmodium berghei ANKA infected in C57BL/6 mouse assessed as decrease in parasitemia at 18 mg/kg, po administered 24 hrs post-infection measured after 3 days by Giemsa microscopy relative to vehicle treated control. The class given is functional. Details: scale not given: the % may be the effect or the level left. The gist of the method: as §1

Turning to `CSc1cccc(NC(=O)CC[C@H]2O[C@@H]3O[C@@]4(C)CC[C@H]5[C@H](C)CC[C@@H]([C@H]2C)[C@@]35OO4)c1`, in the data set with Plasmodium berghei [1], the Survival came out at 15 days. Moreover, in the data set on Plasmodium falciparum, the EC50 (usually the concentration needed to bring the measured effect to its halfway point) was found to be 9.1 nM. Further, in the data set on Mus musculus, the Activity result was “Non-toxic”.
For `CSc1cc(NC(=O)CC[C@H]2O[C@@H]3O[C@@]4(C)CC[C@H]5[C@H](C)CC[C@@H]([C@H]2C)[C@@]35OO4)cc(SC)c1` the same measures were 7.5 days, 6.5 nM and “Non-toxic”.
The compound `C[C@H]1[C@@H](CCC(=O)Nc2cccc([S@+](C)[O-])c2)O[C@@H]2O[C@@]3(C)CC[C@H]4[C@H](C)CC[C@@H]1[C@@]24OO3` registered an EC50 in the data set on Plasmodium falciparum of 23 nM.
In the case of `C[C@H]1[C@@H](CCC(=O)Nc2cccc([S@@+](C)[O-])c2)O[C@@H]2O[C@@]3(C)CC[C@H]4[C@H](C)CC[C@@H]1[C@@]24OO3`, in the data set with Plasmodium falciparum, the midpoint of the response, the EC50, lay at 29 nM.
For the compound `C[C@H]1[C@@H](CCC(=O)Nc2cccc(S(C)(=O)=O)c2)O[C@@H]2O[C@@]3(C)CC[C@H]4[C@H](C)CC[C@@H]1[C@@]24OO3`, the EC50 in the data set with Plasmodium falciparum stood at 21 nM.
As to `O[C@@H](c1cc(C(F)(F)F)nc2c(C(F)(F)F)cccc12)[C@H]1CCCCN1` (relative stereo) [(S,R)-MEFLOQUINE], the Survival was 15.5 days in the data set on Plasmodium berghei [2] and 19.8 days with Plasmodium berghei [3]. Moreover, the Activity in the data set with Plasmodium berghei [4] and with Plasmodium berghei [5] was greater than 99.9% each time.
Turning to `C[C@@H]1CC[C@H]2[C@@H](C)C(=O)O[C@@H]3O[C@@]4(C)CC[C@@H]1[C@]32OO4` [ARTEMISININ], in the data set with Plasmodium falciparum, a half-maximal effect (EC50) was put at 10 nM.
`CCCCN(CCCC)CC(O)c1cc(Cl)cc2c1-c1ccc(Cl)cc1/C2=C/c1ccc(Cl)cc1` (stereo not given) [LUMEFANTRINE]: the Activity with Plasmodium berghei [5] is greater than 99.9%.
